{
  "source": "paper PMC9671271",
  "about": "(ACS infectious diseases, 2022)",
  "key": {"C. albicans cells [1]": {"test_system": "C. albicans cells", "assay": "Propidium iodide membrane permeability assay, confocal microscopy, yeast form", "format": "cell-based, Candida albicans SC5314", "settings": "for membrane disruption (PI leakage): 12.5 μM Hist-5, 7.5 μM PI, 5 min, RT, PPB"}, "[2]": {"assay": "Circular dichroism titration for Zn-induced dimerization/aggregation", "format": "physicochemical", "settings": "CD, 0-50 μM Hist-5 with 250 μM ZnCl2, PPB (198 nm) or 98% TFE (222 nm), 25 °C; ellipticity linear up to 50 μM"}, "C. albicans hyphae": {"test_system": "C. albicans hyphae", "assay": "Propidium iodide membrane permeability assay, hyphal form", "format": "cell-based, Candida albicans SC5314", "in_short": "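Colony from YPD agar (30 °C, 24 h) grown 24 h in SD+ at 30 °C, 200 rpm, then diluted to OD600 0.1 in SD+ with 12.5 mM N-acetylglucosamine and grown 24 h at 37 °C, 200 rpm. Cells pelleted and resuspended in PPB pH 7.4, then given 12.5 μM test peptide, 7.5 μM PI, ± ZnCl2 (0.5, 1, 2 eq). Confocal imaging at 5 min, RT; PI excitation 488 nm, emission 600–700 nm.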"}, "C. albicans": {"test_system": "C. albicans", "assay": "Two-dimensional broth microdilution checkerboard assay", "format": "cell-based, Candida albicans SC5314"}, "C. albicans cells [3]": {"test_system": "C. albicans cells", "settings": "acid form of ZQ; stated as known, no reference given; cited from earlier work"}},
  "data": [
    {"compound": "DSHAKRHHGYKRKFHEKHHSHRGY [Hist-5, Histatin-5]", "values": [
      {"measurement": "membrane disruption (PI leakage)", "setting": "C. albicans cells [1]; no added Zn^2+", "result": "allows leakage of PI into the cytosol"},
      {"measurement": "membrane disruption (PI leakage)", "setting": "C. albicans cells [1]; one or more molar equivalents of Zn^2+", "result": "did not cause dye leakage"},
      {"measurement": "membrane disruption (PI leakage)", "setting": "C. albicans cells [1]; submolar equivalents of Zn^2+", "result": "internalization of PI"},
      {"measurement": "Zn-induced peptide dimerization/aggregation", "setting": "[2]", "result": "dimerization/aggregation is not occurring"},
      {"measurement": "membrane activity on hyphae (PI leakage)", "setting": "C. albicans hyphae; 12.5 μM Hist-5, 7.5 μM PI, with Zn^2+ supplementation", "result": "protective effect against Hist-5-induced membrane disruption"},
      {"measurement": "membrane activity on hyphae (PI leakage)", "setting": "C. albicans hyphae; 12.5 μM Hist-5 alone, 7.5 μM PI, 5 min, RT, PPB", "result": "able to permeabilize the cell membrane"},
      {"measurement": "effect of Zn^2+ on fungicidal activity", "setting": "C. albicans; Zn^2+ concentration surpassing the Hist-5 concentration (Figure S9)", "result": "switched from promoting Hist-5 fungicidal activity to inhibiting it"},
      {"measurement": "effect of Zn^2+ supplementation on peptide activity", "setting": "C. albicans; sub-inhibitory concentrations of Hist-5, strongest at 1:2 Zn^2+ to peptide (Figure S9)", "result": "increase in peptide activity"}
    ]},
    {"compound": "Cc1ccc(S(=O)(=O)Nc2cc(OCC(=O)O)cc3ccc(C)nc23)cc1", "note": "[ZQ, 2-methyl-8-(toluene-p-sulfonamido)-6-quinolyloxyacetic acid]", "values": [
      {"measurement": "membrane permeability", "setting": "C. albicans cells [3]", "result": "poor membrane permeability"}
    ]},
    {"compound": "O=C(O)CN(CCN(CC(=O)O)CC(=O)O)CC(=O)O", "note": "[EDTA, ethylenediaminetetraacetic acid]", "values": [
      {"measurement": "PI uptake into the cytosol", "setting": "C. albicans cells [1]; cells treated with EDTA and PI only, no peptide (Figure S14)", "result": "not observed"}
    ]}
  ]
}
